Experimental data from PMC4005002 (Anti-cancer drugs, 2013).
Values joined by “and” are separate entries in the source; they are usually repeats but may differ in a detail not shown here. Identical values can stand only once. Like-named read-outs stand apart in the source and are kept apart here.

Assays:
[1] = VPA serum/plasma levels during treatment; type: in vivo, human
[2] = test system: acetylated H4; details: phase I study of VPA alone, half of the subjects; cited from earlier work
[3] = test system: HDAC activity in PBMC; test: Histone H4 acetylation in peripheral blood mononuclear cells; type: in vivo, human; details: data from subject 6, VPA with Tem
In short: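 PBMC isolated on Ficoll and stored at −80 C. Extracts normalized to cell number were run on SDS-PAGE and blotted with rabbit anti-tetra-acetyl H4 (1:2000) and anti-pan-H4 (1:1000). Scanned blots were quantified.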

[4] = test system: children and adolescents with refractory solid tumors; test: Phase I dose escalation of Tem in combination with VPA: toxicity; type: in vivo
[5] = test system: histone acetylation; details: cited from earlier work
[6] = cited from earlier work; for median Cmax: children
[7] = test system: pediatric patients with recurrent/refractory solid tumors; details: cited from earlier work
[8] = Tem pharmacokinetics in whole blood; type: in vivo, human; details: for AUC(0-t): 0 to 24 hours post dose

Q: Which concentration at 24 h ([1]; human, plasma, oral) does the source give for `CCCC(CCC)C(=O)O` [VPA, Valproic Acid] here?
A: 52000 ng/mL

Q: And the “VPA level at grade 2 thrombocytopenia” value ([1]; one patient, resolved after holding VPA for 3 days)?
A: 56 µg/mL

Q: And the VPA range ([1]; patient 1, Tem 60 mg/m^2)?
A: 26–72 (NA) mcg/mL

Q: What about the “VPA level at time of grade 3 toxicity” value ([1]; patient 2, Tem 60 mg/m^2) of the same compound?
A: 85 µg/mL and 112 µg/mL

Q: What about the VPA range ([1]; patient 2, Tem 60 mg/m^2) of the same compound?
A: 78 to 112 µg/mL

Q: And the “VPA level at time of grade 3 toxicity” value ([1]; patient 3, Tem 60 mg/m^2)?
A: 91 µg/mL

Q: And the VPA range ([1]; patient 3, Tem 60 mg/m^2)?
A: <10 to 91 µg/mL

Q: And the “VPA level at time of grade 3 toxicity” value ([1]; patient 4, Tem 35 mg/m^2)?
A: 108 µg/mL

Q: What about the VPA range ([1]; patient 4, Tem 35 mg/m^2) of the same compound?
A: 68 to 108 µg/mL

Q: What about the “VPA level at time of grade 3 toxicity” value ([1]; patient 5, Tem 35 mg/m^2) of the same compound?
A: 87 µg/mL

Q: And the VPA range ([1]; patient 5, Tem 35 mg/m^2)?
A: 13 to 87 µg/mL

Q: And the “VPA level at time of grade 3 toxicity” value ([1]; patient 6, Tem 35 mg/m^2)?
A: 78 µg/mL

Q: What about the VPA range ([1]; patient 6, Tem 35 mg/m^2) of the same compound?
A: 22 to 78 µg/mL

Q: And the “VPA level at the time of maximum symptoms (grade 3 bilateral plantar pain)” value ([1]; subject #5, beginning of 4th month of treatment)?
A: 87 µg/mL

Q: What about the “VPA levels associated with increased acetylated H4” value [2] of the same compound?
A: 55 to 100 µg/mL

Q: And the “VPA plasma levels required to inhibit HDAC activity in PBMC” value [3]?
A: > 70 µg/dL

Q: What about the “VPA levels with which toxicity seemed to correlate” value ([4]; Tem plus VPA) of the same compound?
A: > 75 µg/mL

Q: And the “fatigue attributed to VPA” value ([4]; in vivo)?
A: dose-limiting fatigue

Q: What about the “VPA levels needed before acetylation is significantly affected” value [5] of the same compound?
A: greater than 100 mcg/mL

Q: Which “median Cmax” value ([6]; Tem 25 mg/m^2 without VPA) does the source give for `CO[C@H]1C[C@@H]2CC[C@@H](C)[C@@](O)(O2)C(=O)C(=O)N2CCCC[C@H]2C(=O)O[C@H]([C@H](C)C[C@@H]2CC[C@@H](OC(=O)C(C)(CO)CO)[C@H](OC)C2)CC(=O)[C@H](C)/C=C(\C)[C@@H](O)[C@@H](OC)C(=O)[C@H](C)C[C@H](C)/C=C/C=C/C=C/1C` [Tem, Temsirolimus] here?
A: 448 ng/mL

Q: What about the “median Cmax” value ([6]; Tem 75 mg/m^2 without VPA) of the same compound?
A: 442 ng/mL

Q: What about the “Peak Tem levels, range” value ([6]; children who had received 75 mg/m^2 Tem without VPA) of the same compound?
A: 369 to 630 ng/mL

Q: What about the “MTD of Tem as single agent” value ([7]; pediatric study) of the same compound?
A: more than 150 mg/m^2 IV/week

Q: And the “MTD of Tem alone” value ([7]; phase I pediatric study)?
A: 150 mg/m^2

Q: What about the “tolerable dose of Tem with VPA” value ([4]; IV weekly with VPA PO TID) of the same compound?
A: 35 mg/m^2/week

Q: What about the “MTD of Tem in combination with VPA” value ([4]; IV weekly, VPA doses dropped using fatigue as endpoint) of the same compound?
A: 35 mg/m2/wk

Q: And the “dose of Tem well tolerated / likely MTD when combined with VPA” value ([4]; IV weekly, only 3 patients treated at this dose)?
A: 35 mg/m^2

Q: What about the “mucositis at the lower dose” value ([4]; human, in vivo) of the same compound?
A: mucositis limited to grade 1 or 2, with the exception of one subject with grade 3

Q: And the “Peak Tem levels, range over patients” value ([8]; Tem 60 mg/m^2 dose level with VPA, both cycles)?
A: 757–1,220 ng/mL

Q: What about the Tmax ([8]; cycle 5, Tem 35 mg/m^2 IV weekly with VPA, median, N = 2) of the same compound?
A: 30 min

Q: What about the Tmax ([8]; human, whole blood, iv, 35 mg/m^2) of the same compound?
A: 39.6 min

Q: And the AUC(0-t) ([8]; human, whole blood, iv, 35 mg/m^2, AUClast, cycle 1, Tem 35 mg/m^2 IV weekly with VPA, median, N = 3)?
A: 7550 ng·h/mL

Q: What about the AUC(0-t) ([8]; human, whole blood, iv, 60 mg/m^2, AUClast, cycle 1, Tem 60 mg/m^2 IV weekly with VPA, median, N = 2) of the same compound?
A: 8330 ng·h/mL

Q: What about the half-life ([8]; human, whole blood, iv, T1/2, cycle 5, Tem 60 mg/m^2 IV weekly with VPA, N = 1) of the same compound?
A: 504 min
